Data: ChEMBL document CHEMBL1129736, “Bisphenolic compounds that enhance cell cation transport are found in commercial phenol red” (1996)

Key:
HFF [1] = test: Effect of compound on K+ ion content of HFF (Human foreskin fibroblasts) Cells at 3 ug/mL; format: functional
HFF [2] = test: Effect of compound on Na+ ion content of HFF (Human foreskin fibroblasts) Cells at 3 ug/mL; format: functional
[3] = K+ / Na+ ratio in HF(Human foreskin fibroblasts) cells; format: functional
HFF [4] = test: Effect of compound on Na+ ion content of HFF (Human foreskin fibroblasts) Cells at 125 ng/mL; format: functional
HFF [5] = test: Effect of compound on K+ ion content of HFF (Human foreskin fibroblasts) Cells at 15.6 ng/mL; format: functional
Outline: (§1)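 Human foreskin fibroblasts were grown in 6 cm dishes in DMEM with 10% FBS and antibiotics at 37 °C in CO2/air, pH 7.2-7.4, at 5 × 10⁵ to 2 × 10⁶ cells/dish. Medium was swapped for serum-free test solution by four rinses. Incubation was 45 min, or 30 min in expt III, at 37 °C. Dishes were washed six times with iced MgCl2 or MgSO4. Read-out was K⁺ or Na⁺ per dish (10⁸ × mol), mean of duplicate dishes.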

HFF [6] = test: Effect of compound on K+ ion content of HFF (Human foreskin fibroblasts) Cells at 31 ng/mL; format: functional; outline: as §1
HFF [7] = test: Effect of compound on Na+ ion content of HFF (Human foreskin fibroblasts) Cells at 62.5 ng/mL; format: functional; outline: as §1
HFF [8] = test: Effect of compound on K+ ion content of HFF (Human foreskin fibroblasts) Cells at 62.5 ng/mL; format: functional; outline: as §1
HFF [9] = test: Effect of compound on Na+ ion content of HFF (Human foreskin fibroblasts) Cells at 31 ng/mL; format: functional; outline: as §1
HFF [10] = test: Effect of compound on Na+ ion content of HFF (Human foreskin fibroblasts) Cells at 15.6 ng/mL; format: functional; outline: as §1
HFF [11] = test: Effect of compound on K+ ion content of HFF (Human foreskin fibroblasts) Cells at 125 ng/mL; format: functional
HFF [12] = test: Effect of compound on K+ ion content of HFF (Human foreskin fibroblasts) Cells at 4.8 ug/mL (Expt II); format: functional; outline: as §1
HFF [13] = test: Effect of compound on K+ ion content of HFF (Human foreskin fibroblasts) Cells at 4.8 ug/mL (Expt III); format: functional; outline: as §1
HFF [14] = test: Effect of compound on Na+ ion content of HFF (Human foreskin fibroblasts) Cells at 2.4 ug/mL; format: functional; outline: as §1
HFF [15] = test: Effect of compound on K+ ion content of HFF (Human foreskin fibroblasts) Cells at 2.4 ug/mL; format: functional; outline: as §1
HFF [16] = test: Effect of compound on Na+ ion content of HFF (Human foreskin fibroblasts) Cells at 4.8 ug/mL (Expt III); format: functional; outline: as §1
HFF [17] = test: Effect of compound on Na+ ion content of HFF (Human foreskin fibroblasts) Cells at 4.8 ug/mL (Expt II); format: functional; outline: as §1
HFF [18] = test: Effect of compound on K+ ion content of HFF (Human foreskin fibroblasts) Cells at 4.8 ug/mL; format: functional
HFF [19] = test: Effect of compound on Na+ ion content of HFF (Human foreskin fibroblasts) Cells at 4.8 ug/mL; format: functional; outline: as §1
HFF [20] = test: Effect of compound on Na+ ion content of HFF Cells at 4.8 ug/mL; format: functional, Homo sapiens
HFF [21] = test: Effect of compound on K+ ion content of HFF (Human foreskin fibroblasts) Cells at 0.3 ug/mL; format: functional; outline: as §1
HFF [22] = test: Effect of compound on Na+ ion content of HFF (Human foreskin fibroblasts) Cells at 0.3 ug/mL; format: functional; outline: as §1
HFF [23] = test: Effect of compound on K+ ion content of HFF (Human foreskin fibroblasts) Cells at 0.1 ug/mL; format: functional; outline: as §1
HFF [24] = test: Effect of compound on Na+ ion content of HFF (Human foreskin fibroblasts) Cells at 0.1 ug/mL; format: functional; outline: as §1
HFF [25] = test: Effect of compound on K+ ion content of HFF (Human foreskin fibroblasts) Cells at 0.03 ug/mL; format: functional; outline: as §1
HFF [26] = test: Effect of compound on Na+ ion content of HFF (Human foreskin fibroblasts) Cells at 0.03 ug/mL; format: functional; outline: as §1
HFF [27] = test: Effect of compound on Na+ ion content of HFF (Human foreskin fibroblasts) Cells at 10 ng/mL; format: functional; outline: as §1
HFF [28] = test: Effect of compound on K+ ion content of HFF (Human foreskin fibroblasts) Cells at 10 ng/mL; format: functional; outline: as §1
HFF [29] = test: Effect of compound on K+ ion content of HFF (Human foreskin fibroblasts) Cells at 30 ng/mL; format: functional; outline: as §1
HFF [30] = test: Effect of compound on K+ ion content of HFF (Human foreskin fibroblasts) Cells at 100 ng/mL; format: functional; outline: as §1
[31] = K+ / Na+ ratio in HF(Human foreskin fibroblasts) cells at 100 ng/mL; format: functional
Outline: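 HF cells were in 6 cm dishes at 5 × 10⁵ to 2 × 10⁶ cells/dish. Growth medium was replaced with serum-free test solution by four rapid rinses. Incubation was 45 min at 37 °C in CO2/air. Dishes were rinsed six times with iced 0.1 M MgCl2 and intracellular K⁺ and Na⁺ were assayed. The K⁺/Na⁺ ratio is the mean of duplicate dishes.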

HFF [32] = test: Effect of compound on Na+ ion content of HFF (Human foreskin fibroblasts) Cells at 30 ng/mL; format: functional; outline: as §1

COc1ccc(CCN(C)CCCC(C#N)(c2ccc(OC)c(OC)c2)C(C)C)cc1OC.Oc1ccc(C2(c3ccc(O)cc3)c3ccccc3-c3ccc(O)cc32)cc1 (centres undefined)
K+ Ion content (HFF [1]): 150 nmol/dish | Na+ ion content (HFF [2]): 2100000000 | K+/Na+ ratio [3]: 0.71

Oc1ccc(C2(c3ccc(O)cc3)c3ccccc3-c3cc(O)ccc32)cc1
Na+ ion content (HFF [4]): 3800000000 | K+ Ion content (HFF [5]): 3e+09 | K+ Ion content (HFF [6]): 270 nmol/dish | Na+ ion content (HFF [7]): 290 nmol/dish | K+ Ion content (HFF [8]): 100 nmol/dish | Na+ ion content (HFF [9]): 1200000000 | Na+ ion content (HFF [10]): 800000000 | K+ Ion content (HFF [11]): 520000000

Oc1ccc(C2(c3ccc(O)cc3)c3ccccc3Oc3ccccc32)cc1
K+ Ion content (HFF [12]): 240 nmol/dish | K+ Ion content (HFF [13]): 25 nmol/dish | Na+ ion content (HFF [14]): 190 nmol/dish | K+ Ion content (HFF [15]): 340 nmol/dish | Na+ ion content (HFF [16]): 290 nmol/dish | Na+ ion content (HFF [17]): 270 nmol/dish

C=C[C@H]1CN2CC[C@H]1C[C@H]2[C@H](O)c1ccnc2ccc(OC)cc12.Oc1ccc(C2(c3ccc(O)cc3)c3ccccc3Oc3ccccc32)cc1
K+ Ion content (HFF [18]): 270 nmol/dish | Na+ ion content (HFF [19]): 1200000000 | K+/Na+ ratio [3]: 2.3

C=C[C@H]1CN2CC[C@H]1C[C@H]2[C@H](O)c1ccnc2ccc(OC)cc12.Oc1ccc(C2(c3ccc(O)cc3)c3ccccc3-c3cc(O)ccc32)cc1
Na+ ion content (HFF [4]): 2200000000 | K+/Na+ ratio [3]: 0.91 | K+ Ion content (HFF [11]): 2000000000

COc1ccc(CCN(C)CCCC(C#N)(c2ccc(OC)c(OC)c2)C(C)C)cc1OC.Oc1ccc(C2(c3ccc(O)cc3)c3ccccc3Oc3ccccc32)cc1 (centres undefined)
K+ Ion content (HFF [18]): 370 nmol/dish | Na+ ion content (HFF [20]): 1100000000 | K+/Na+ ratio [3]: 3.4

COc1ccc(CCN(C)CCCC(C#N)(c2ccc(OC)c(OC)c2)C(C)C)cc1OC.Oc1ccc(C2(c3ccc(O)cc3)c3ccccc3-c3cc(O)ccc32)cc1 (centres undefined)
Na+ ion content (HFF [4]): 1600000000 | K+/Na+ ratio [3]: 1.3 | K+ Ion content (HFF [11]): 2000000000

Oc1ccc(C2(c3ccc(O)cc3)c3ccccc3-c3ccc(O)cc32)cc1
K+ Ion content (HFF [21]): 38 nmol/dish | Na+ ion content (HFF [22]): 3500000000 | K+ Ion content (HFF [23]): 870000000 | Na+ ion content (HFF [24]): 2400000000 | K+ Ion content (HFF [25]): 280 nmol/dish | K+ Ion content (HFF [1]): 55 nmol/dish | Na+ ion content (HFF [26]): 350000000 | Na+ ion content (HFF [2]): 3900000000

Oc1ccc(C2(c3ccc(O)cc3)c3ccccc3-c3c(O)cccc32)cc1
Na+ ion content (HFF [27]): 710000000 | K+ Ion content (HFF [28]): 300 nmol/dish | K+ Ion content (HFF [29]): 240 nmol/dish | K+ Ion content (HFF [30]): 67 nmol/dish | Na+ ion content (HFF [26]): 1.1e+09 | K+/Na+ ratio [31]: 0.29 | Na+ ion content (HFF [32]): 110 nmol/dish
